The source of these data is article PMC8526403 (ACS chemical biology, 2021).

Entries after “also recorded” stand apart in the source; their conditions may differ.

Assay [1] has as its target factor IIa (FIIa) (Homo sapiens, UniProt P01008). In words: Anti-FIIa activity. The assay is classed as biochemical.
Assay [2] has as its target T1, HMGB1 (Mus musculus, UniProt P63158).
T1 sequence (P63158 1-215): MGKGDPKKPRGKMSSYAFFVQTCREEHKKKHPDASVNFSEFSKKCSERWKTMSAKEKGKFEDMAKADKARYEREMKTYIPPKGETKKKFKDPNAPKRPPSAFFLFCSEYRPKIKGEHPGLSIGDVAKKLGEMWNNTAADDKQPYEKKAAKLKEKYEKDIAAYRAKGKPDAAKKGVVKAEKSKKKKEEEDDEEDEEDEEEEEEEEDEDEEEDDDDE
In words: Binding of biotinylated oligosaccharides to HMGB1. The conditions noted are these: biotinylated oligosaccharide, mouse liver lysate; for fold increase in binding to HMGB-1 compared to negative control NS6S 8-mer: Western band intensity. A digest of the protocol:
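Biotinylated oligosaccharides (~20 nmol) were mixed with fresh mouse liver lysate containing HMGB1 in 20 mM HEPES, pH 7.2, 100 mM NaCl, 1% BSA. Incubation was overnight at 4 °C. Complexes were captured on streptavidin agarose and washed 5× in 20 mM HEPES/250 mM NaCl, pH 7.2. They were eluted in LDS buffer and blotted with rabbit monoclonal anti-HMGB1 plus HRP secondary. Bands were quantified densitometrically.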

The target of assay [3] is human FXa (Homo sapiens, UniProt P01008). In words: Anti-FXa activity. The assay is classed as biochemical. As to conditions: for fold increase of anti-FXa IC50 compared to HSoligo 9: ratio of IC50 values; for anti-FXa IC50: with antithrombin, 0–5000 ng/mL. A digest of the protocol:
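Human FXa at 50 U/mL in PBS. Test compound dissolved in PBS at 0–5000 ng/mL, preincubated with antithrombin (35 μg/mL) for 2 min at 37 °C. FXa added for 4 min at 37 °C, then diluted S-2765 (1 mg mL−1). A405 read continuously for 5 min. Maximum slope divided by control maximum slope gives % FXa activity.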

The subject of assay [4] is acetaminophen overdosed mice. As to conditions: acetaminophen overdose model; cited from earlier work.
Assay [5] concerns the target T2, 3-OST-4 (Homo sapiens, UniProt Q9Y661).
T2 sequence (Q9Y661 163-456): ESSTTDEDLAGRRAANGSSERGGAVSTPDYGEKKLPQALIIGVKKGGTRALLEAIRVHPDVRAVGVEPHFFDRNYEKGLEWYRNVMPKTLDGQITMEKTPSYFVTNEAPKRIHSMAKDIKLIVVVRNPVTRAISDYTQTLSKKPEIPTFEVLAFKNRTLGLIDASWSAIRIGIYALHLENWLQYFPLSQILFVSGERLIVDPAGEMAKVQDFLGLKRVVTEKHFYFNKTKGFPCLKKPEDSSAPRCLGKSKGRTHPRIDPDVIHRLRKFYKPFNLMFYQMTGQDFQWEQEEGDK
In words: Reactivity of 12-mers and HS to 3-OST-4 modification. The assay is classed as biochemical. As to conditions: 12-mer substrates compared to HS polysaccharide. The procedure, abridged:
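Each 12-mer (10 μg) was incubated with 3-OST-4 (5 μL of 0.8 mg mL−1 stock) in 100 μL of 50 mM Tris-HCl, pH 7.5. The reaction contained [35S]PAPS (5 μM, 1.2 × 10^5 cpm) and ran 1 h at 37 °C. Product was recovered on DEAE and 35S counted as cpm. A no-substrate reaction served as background.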

The target in assay [6] is T2, 3-OST-4. In words: 3-OST-4 modification of oligosaccharide substrates, anion exchange HPLC analysis. The conditions noted are these: for sulfation by 3-OST-4 (in words): HPLC analysis of substrate with or without 3-OST-4 modification. The assay is classed as biochemical. The procedure, abridged: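 Recombinant human 3-OST-4 (E163–K456) was expressed in Sf9 insect cells and purified on heparin then Ni-Sepharose. Oligosaccharide substrates were incubated overnight at 37 °C with PAPS and 3-OST-4 (0.8 mg mL−1 stock) in 50 mM Tris, pH 7.2, with 2 mM CaCl2. For the 8-mer substrate C, 2 mM MnCl2 was also present. Conversion was followed by anion exchange HPLC.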

Assay [7] concerns the target tau protein (Homo sapiens, UniProt P10636). In words: Binding of biotinylated oligosaccharides to Cy5-labeled tau. The conditions noted are these: biotinylated oligosaccharide. The procedure, abridged: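 Biotinylated oligosaccharides (~10 nmol) were incubated overnight at 4 °C with Cy5-labeled tau (5 μg) in 20 mM HEPES, pH 7.2, 100 mM NaCl, 1% BSA. Complexes were captured on streptavidin agarose and washed 3× in HEPES/250 mM NaCl, then 2× in PBS. Tau was released with heparin lyases II (14 μg) and III (20 μg) over 4 h at RT. Released tau was resolved on 4–12% Bis-Tris gels, read by fluorescence scanning and quantified.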

Assay [8] relates to acetaminophen overdosed mice. In words: Hepatoprotection in acetaminophen overdosed mice. The assay is classed as in vivo, mouse.

Chain of tau protein (P10636 1-441 isoform P10636-8): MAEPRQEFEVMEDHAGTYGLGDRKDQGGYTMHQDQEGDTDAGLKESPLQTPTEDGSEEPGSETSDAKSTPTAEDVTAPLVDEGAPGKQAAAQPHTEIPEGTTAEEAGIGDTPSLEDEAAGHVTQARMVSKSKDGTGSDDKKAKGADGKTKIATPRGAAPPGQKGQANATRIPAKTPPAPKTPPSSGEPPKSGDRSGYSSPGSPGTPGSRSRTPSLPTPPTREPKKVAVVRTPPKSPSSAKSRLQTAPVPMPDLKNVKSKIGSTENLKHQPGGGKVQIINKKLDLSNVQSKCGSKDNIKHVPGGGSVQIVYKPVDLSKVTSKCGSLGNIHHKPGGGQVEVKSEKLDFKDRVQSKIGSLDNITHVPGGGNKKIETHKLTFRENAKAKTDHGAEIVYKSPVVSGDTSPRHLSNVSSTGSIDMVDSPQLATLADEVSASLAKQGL
Chain of human FXa (P01008 33-464): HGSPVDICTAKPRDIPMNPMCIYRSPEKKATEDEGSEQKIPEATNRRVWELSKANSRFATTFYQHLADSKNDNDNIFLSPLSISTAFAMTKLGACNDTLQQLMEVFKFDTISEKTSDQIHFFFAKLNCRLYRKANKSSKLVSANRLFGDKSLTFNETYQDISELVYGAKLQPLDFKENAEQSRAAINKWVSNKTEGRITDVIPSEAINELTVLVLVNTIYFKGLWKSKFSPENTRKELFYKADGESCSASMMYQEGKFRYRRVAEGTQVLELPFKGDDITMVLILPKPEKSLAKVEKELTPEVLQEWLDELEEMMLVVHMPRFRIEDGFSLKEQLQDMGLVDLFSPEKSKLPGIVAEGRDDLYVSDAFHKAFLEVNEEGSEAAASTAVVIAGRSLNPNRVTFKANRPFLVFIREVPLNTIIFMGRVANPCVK
Chain of factor IIa (FIIa) (P01008 33-464): as above

In the case of “GlcNS6S-GlcA-GlcNS6S-GlcA2S-GlcNS3S6S-GlcA-pNP [HSoligo 4]”, the “anti-IIa IC50” value in assay [1] is “no inhibition”. Also, in assay [2], the “fold increase in binding to HMGB-1 compared to negative control NS6S 8-mer” value turned out to be 6 fold. Moreover, in assay [3], the “fold increase of anti-FXa IC50 compared to HSoligo 9” value amounted to 6.9 fold and the “anti-FXa IC50” value was 0.3114 µg/mL. In the case of “GlcNS6S-GlcA-GlcNS6S-GlcA2S-GlcNS3S6S-GlcA2S-pNP [HSoligo 5]”, in assay [1], the “anti-IIa IC50” value is reported as “no inhibition”. Also, the “anti-FXa IC50” value in assay [3] worked out at 0.1544 µg/mL. Take “GlcNS6S-GlcA-GlcNS3S6S-IdoA2S-GlcNS6S-IdoA2S-GlcNS6S-IdoA2S-GlcNS6S-IdoA2S-GlcNS6S-IdoA2S-GlcNS6S-IdoA2S-GlcNS6S-IdoA2S-GlcNS6S-GlcA-Biotin [18-mer AXa]”: the hepatoprotection effect entry in assay [4] is on record as “does not display the hepatoprotection effect”. As to “GlcNAc-(GlcA-GlcNAc)5-GlcA-pNP [12-mer NAc]”, the “reactivity toward 3-OST-4 modification (in words)” value in assay [5] was “not substrates”. For “GlcNS-GlcA-GlcNS-GlcA-GlcNS-IdoA2S-GlcNS-GlcA-pNP [8-mer substrate B]”, in assay [6], the “sulfation by 3-OST-4 (in words)” value is reported as “failed to sulfate”.

As to “GlcNS-GlcA-GlcNS-GlcA2S-GlcNS-GlcA2S-pNP [6-mer substrate E]”, the “sulfation by 3-OST-4 (in words)” value in assay [6] was “highly reactive”. As for “GlcNS-(GlcA-GlcNS)5-GlcA-pNP [12-mer NS]”, the “reactivity toward 3-OST-4 modification (in words)” value in assay [5] is “Lower reactivity”. Turning to “GlcNS6S-GlcA-GlcNS6S-GlcA2S-GlcNS3S6S-IdoA2S-GlcNS-GlcA-pNP [HSoligo 9]”, in assay [1], the “anti-IIa IC50” value is on record as “no inhibition”. Further, the “anti-FXa IC50” value in assay [3] was determined as 0.0225 µg/mL.

Take “GlcNS-GlcA-GlcNS-IdoA2S-GlcNS-IdoA2S-GlcNS-GlcA-pNP [8-mer substrate C]”: in assay [6] (HPLC, conversion to HSoligo 1), the “substrate converted to 3-O-sulfated product after 3-OST-4 modification” value is recorded as “about 71%”. With “GlcNS6S-GlcA-GlcNS6S-GlcA2S-GlcNS3S6S-GlcA2S-GlcNS3S6S-GlcA2S-pNP [HSoligo 7]”, in assay [1], the “anti-IIa IC50” value was “lacks anti-FIIa activity; also recorded: no inhibition”. For the same substance, in assay [2], the “extent of binding to HMGB1 relative to positive control 18-mer AXa (in words)” value is reported as “comparable to that of 18-mer AXa” and the “fold increase in binding to HMGB-1 compared to negative control NS6S 8-mer” value is 15 fold. Besides, in assay [7], the “binding to tau, fold higher than 8-mer NS6S” value is 2 fold; the “binding to tau, fold higher than HSoligo 4” value is 4 fold; the “level of binding to tau relative to 18-mer AXa (in words)” value is on record as “comparable to 18-mer AXa”. For the same substance, in assay [3], the “fold increase of anti-FXa IC50 compared to HSoligo 9” value was 3.5 fold and the “anti-FXa IC50” value turned out to be 0.0795 µg/mL. Also, the “hepatoprotection: plasma level of alanine aminotransferase (ALT)” value in assay [8] was “did not find a decrease”. With “GlcNS-GlcA-(GlcNS-IdoA2S)4-GlcNSGlcA-pNP [12-mer NS2S]”, in assay [5], the “reactivity toward 3-OST-4 modification (in words)” value is reported as “preferably sulfates”. For the substance “GlcNS-GlcA-GlcNS-GlcA2S-GlcNS-GlcA-pNP [6-mer substrate D]”, in assay [6], the “sulfation by 3-OST-4 (in words)” value was “nearly quantitatively converted”.

“GlcNS6S-(GlcA-GlcNS6S)5-GlcA-pNP [12-mer NS6S]”: the “reactivity toward 3-OST-4 modification (in words)” value in assay [5] is “not substrates”. As to “GlcNS6S-GlcA-(GlcNS6S-IdoA2S)4-GlcNS6S-GlcA-pNP [12-mer NS2S6S]”, the “reactivity toward 3-OST-4 modification (in words)” value in assay [5] is reported as “not substrates”.

“GlcNS-GlcA-GlcNS-GlcA2S-GlcNS3S-IdoA2S-GlcNS-GlcA-pNP [HSoligo 8]”: in assay [1], the “anti-IIa IC50” value is reported as “no inhibition”. Moreover, the “anti-FXa IC50” value in assay [3] is recorded as “no inhibition”.
